# Measurements taken from article PMC11489580 (Scientific Reports, 2024).
# Tests used:
# RAW 264.7 cells [1] = test: Apoptosis: caspase 3 cleavage; format: cell-based, murine; details: RAW 264.7, 48 h, 15 µM (western blot, Annexin V)
# Summary of the method: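 RAW 264.7 cells seeded at 50,000 cells/mL and co-treated 48 h with test compound plus CellEvent caspase-3/7 reagent, imaged every 4 h by IncuCyte. For the western blot and Annexin V: 48 h with 15 µM test compound or DMSO. Controls were staurosporin 1 µM ± QVD 10 µM for 4 h. Blots probed for caspase 3, PARP and β-actin. Annexin V-FITC/PI staining was read by flow cytometry as fold change vs DMSO.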
# [2] = system: LPS-stimulated RAW264.7 cells; test: Cxcl10 secretion by ELISA; format: cell-based, murine; details: co-treatment LPS 1 µg/mL and TM 10 µM, 6 h
# Summary of the method: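 RAW264.7 seeded at 200.000 cells/mL and given LPS 1 µg/mL. Test compound (10 µM) or DMSO was either co-added for 6 h, or added after 2 h of LPS for a further 4 h. Supernatant was diluted 1:2 for mouse CXCL10 sandwich ELISA (TMB, 605 nm). pg/mL was normalised to crystal violet cell counts and expressed as % of LPS + DMSO; mean ± s.d., three independent experiments.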
# [3] = biological target: rM1M2_HuR (first two RRM domains of human HuR) / 5'-DY681-labeled AU-rich RNA probe (Homo sapiens, UniProt Q15717); test: RNA Electrophoretic Mobility Shift Assay; format: binding
# Summary of the method: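 Human HuR RRM1-2 (rM1M2) was expressed in E. coli BL21. Protein (3.7 nM) was incubated 20 min with 1 nM 5′-DY681-labelled 26-nt AU-rich RNA and DMSO or test compound (15 µM screen; 0.01–25 µM dose–response). Samples ran on 4% native polyacrylamide at 80 V, 1.5 h, and were scanned for DY681. IC50 came from titration curves of band quantification.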
# [4] = biological target: His-tagged rM1M2 HuR protein / 5'-Bi-TNF ARE probe (Homo sapiens, UniProt Q15717); test: Homogeneous Time-Resolved Fluorescence; format: binding
# Summary of the method: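 His-tagged HuR M1M2 (20 nM) incubated with a biotinylated 26-nt TNF ARE RNA probe (50 nM), donor/acceptor beads and test compound (0.01–100 µM); DMSO control; protein hook point determined beforehand. HTRF signal was normalised to DMSO and fitted by nonlinear regression with a one-site model to give IC50. Mean ± s.d. of three independent experiments.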
# [5] = Kinetic solubility by LC-MS in PBS with DMSO; format: physicochemical; details: 20% DMSO
# [6] = system: RAW264.7 murine macrophages; test: OZblue cell viability assay; format: cell-based; details: Mus musculus, RAW264.7, 48 h, read-out: IC50 cell viability
# Summary of the method: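 RAW264.7 murine macrophages exposed for 48 h to test compound at 1 to 50 µM. Viability was read with the OZblue reagent and IC50 taken from the concentration–response. Mean ± s.d. of three independent experiments.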
# [7] = system: LPS-stimulated RAW264.7 cells; test: qRT-PCR of LPS-induced genes; format: cell-based, murine; details: co-treatment LPS 1 µg/mL and TM 10 µM, 6 h
# RAW 264.7 cells [8] = test: Cell cycle analysis, propidium iodide FACS; format: cell-based, murine; details: 2 / TM7n and 5 / TM11 at 10 µM and 20 µM, respectively, 48 h
# Summary of the method: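 RAW 264.7 cells seeded at 250.000 cells/mL and exposed to test compound for 48 h, then fixed in 70% ethanol and stained with propidium iodide for flow cytometry. Controls were serum-free starvation for 24 h (G0/G1 block) and nocodazole for 2 h (G2/M block). Mean ± s.d. of three independent experiments.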
# RAW 264.7 cells [9] = test: Real-time cell proliferation by Incucyte; format: cell-based, murine; details: RAW 264.7, 72 h
# Summary of the method: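 Growth curves were recorded by live-cell IncuCyte imaging of RAW 264.7 cells treated with test compounds over 72 h, and analysed in IncuCyte. Mean ± s.d. of three independent experiments.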
# Chain of rM1M2_HuR (first two RRM domains of human HuR) / 5'-DY681-labeled AU-rich RNA probe (Q15717 20-186 limits assumed): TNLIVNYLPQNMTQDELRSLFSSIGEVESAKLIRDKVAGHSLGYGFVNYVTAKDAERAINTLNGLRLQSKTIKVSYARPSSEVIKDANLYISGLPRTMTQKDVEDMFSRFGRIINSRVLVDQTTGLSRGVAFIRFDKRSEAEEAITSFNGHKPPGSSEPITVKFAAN
# Chain of His-tagged rM1M2 HuR protein / 5'-Bi-TNF ARE probe (Q15717 20-186 limits assumed): as above
SMILES,"activation of apoptosis (caspase 3, PARP cleavage, Annexin V) (RAW 264.7 cells [1])",Cxcl10 level in supernatant [2],IC50 [3] [nM],"inhibitory effect on HuR-RNA complex formation (REMSA screen) ([3]; TMs at 15 µM, 3.7 nM rM1M2_HuR, 1 nM RNA probe)",IC50 [4] [nM],solubility relative to 2 / TM7n or 1 / TM6a [5],IC50 [6] [nM],"expression of LPS-induced readout genes (Cxcl10, Fas, Nos2, Il1β) [7]",cell cycle distribution (RAW 264.7 cells [8]),proliferation rate (real-time growth) (RAW 264.7 cells [9])
"Cc1occ2c1C(=O)c1c(O)ccc(O)c1C2 [MS-444, reference compound]",absence of apoptotic effect,,,,,,,,,
"O=C1C=Cc2c(c(-c3ccco3)cn2S(=O)(=O)c2ccccc2)C1=O [5 / TM11, 3-(furan-2-yl)-1-(phenylsulfonyl)-1 H-indole-4,5-dione]",did not observe the activation of the apoptotic machinery,downregulation of its level,770,greatest inhibitory effect,680,ten times more soluble,15000,ability to counteract the effect of LPS stimulation,accumulation of the cells in the S and G2/M phases,dose-dependent decrease in proliferation rate
